From PMC11128822 (Heliyon, 2024)
Like-named read-outs stand apart in the source and are kept apart here.

How the values were obtained:
SARS-CoV-2 [1] = assay: Lung histology of infected hamsters; type: in vivo, Syrian hamsters
Procedure, shortened: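 Infected hamsters were dosed every 12 h from the time of infection. MOV was given by oral gavage under isoflurane in water with 10 % PEG400 and 2.5 % Kolliphor EL. FAV was given intraperitoneally to awake animals. Euthanasia was on D5. Lungs were collected after intratracheal instillation of 4 % formaldehyde, fixed 72 h at room temperature and paraffin-embedded. Lesions were graded semi-quantitatively (up to 4 = severe), and scores were summed.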

SARS-CoV-2 [2] = assay: microbe, parasite or virus in culture; type: cell-based, human; settings: for viral infectious titres at the apical side of HAE vs virus control: D2 to D4
[3] = Molnupiravir pharmacokinetics: NHC trough concentration in plasma and lung; type: in vivo, Syrian hamsters
Procedure, shortened: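 MOV was given by oral gavage every 12 h, with the first dose at infection (D0), 12 h before (D-1) or 12 h after (D1). Hamsters were euthanised 15 h after the last dose on D3, giving trough values. Samples were EDTA plasma and lung lobes homogenised in 0.9 % NaCl. NHC was extracted with acetonitrile and quantified by UPLC-MS/MS (LLOQ 5 ng/mL). The partition coefficient was the lung:plasma concentration ratio.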

SARS-CoV-2 [4] = type: in vivo, Syrian hamsters; settings: for reduction of lung infectious viral titers vs untreated: 300 mg/kg/day BID oral, D3
SARS-CoV-2 genome [5] = assay: Sequence analysis of the full-length viral genome in HAE supernatants; type: cell-based, human
SARS-CoV-2 [6] = type: in vivo, Syrian hamsters
SARS-CoV-2 genome [7] = type: in vivo, Syrian hamsters; settings: hamster lungs
SARS-CoV-2 [8] = type: cell-based, human; settings: D2 to D4
SARS-CoV-2 [9] = type: in vivo, Syrian hamsters; settings: 150, 300, 400 mg/kg/day BID, from D0, D3
cytokines in lungs = assay: Expression level of seven cytokines in lungs; type: in vivo, Syrian hamsters; settings: 300 mg/kg/day BID from D0, D5
COVID-19 [10] = settings: PANORAMIC trial, cited from earlier work
COVID-19 [11] = settings: phase 3 MOVE OUT trial; cited from earlier work

## NC(=O)c1nc(F)c[nH]c1=O [FAV, Favipiravir]
SARS-CoV-2 [1]; FAV intraperitoneally 925 mg/kg/day BID, lungs at D5
  cumulative pathological scores vs untreated group: significantly different score

## CCC(CC)COC(=O)[C@H](C)N[P@](=O)(OC[C@H]1O[C@@](C#N)(c2ccc3c(N)ncnn23)[C@H](O)[C@@H]1O)Oc1ccccc1 [RDV, Remdesivir]
SARS-CoV-2 [2]; 10 μM, positive control
  infectious titres in HAE: significantly reduced

## O=c1nc(NO)ccn1[C@@H]1O[C@H](CO)[C@@H](O)[C@H]1O [NHC, β-D N4-hydroxycytidine]
[3]; 15 h after last intake
  NHC concentration in lung, 400 mg/kg/day BID compared to 150 mg/kg/day BID: significantly higher
[3]; 15 h after last intake, MOV 150, 300, 400 mg/kg/day BID oral
  NHC plasma trough concentrations: comparable between doses
[3]; MOV 300 mg/kg/day BID from D-1, D0 or D1
  lung and plasma NHC trough concentrations between treatment strategies: no difference
[3]; dose assessment experiment, all doses
  Lung partition coefficients (ratio of lung over plasma concentrations): above 1
[3]; therapeutic strategies experiment, 300 mg/kg/day BID
  pulmonary partition coefficient: above 1

## CC(C)C(=O)OC[C@H]1O[C@@H](n2ccc(NO)nc2=O)[C@H](O)[C@@H]1O [MOV, molnupiravir]
SARS-CoV-2 [4]; 150, 300 and 400 mg/kg/day BID oral, from D0, lungs at D3
  infectious titers in clarified lung homogenates vs untreated animals: significantly lower
SARS-CoV-2 [4]; dose assessment experiment, 150-400 mg/kg/day BID
  lung particle-to-infectious unit ratio vs untreated: No significant differences
SARS-CoV-2 [4]; pre-emptive (D0)
  reduction of lung infectious viral titers vs untreated: 1.03 log10
SARS-CoV-2 [4]; preventive (D-1), 300 mg/kg/day BID
  lung particles to infectious unit ratio vs control: significant elevation
SARS-CoV-2 [4]; preventive (D-1)
  reduction of lung infectious viral titers vs untreated: 1.12 log10
SARS-CoV-2 genome [5]; 0.3 μM
  average number of MVs per genome: 20
  mean frequency of transition-type MVs: 0.81
SARS-CoV-2 genome [5]; 1 μM
  average number of MVs per genome: 88
  mean frequency of transition-type MVs: 0.97
SARS-CoV-2 genome [5]; 3 μM
  average number of MVs per genome: 18.3
  mean frequency of transition-type MVs: 0.89
SARS-CoV-2 genome [5]; pooled analysis
  increase of type C to U-MVs, exposed vs non-exposed HAE: significance found
SARS-CoV-2 [6]; 300 mg/kg/day BID, three treated groups (D-1, D0, D1)
  viral RNA yields in lungs vs control group: did not differ significantly
SARS-CoV-2 [6]; 150 or 400 mg/kg/day BID oral, from D0, D3
  viral RNA yields in lungs vs untreated animals: significant lower
SARS-CoV-2 genome [7]; 300 mg/kg/day BID
  G to A MVs vs untreated group: significant increase
  mean frequency of transitions-type MVs vs untreated: higher in the treated group compared to the untreated group, but not significantly
  number of MVs with a frequency greater than 10 % vs untreated: significant higher number
SARS-CoV-2 genome [7]; 300 mg/kg/day BID from D0
  mean number of MVs per genome: 29.5
SARS-CoV-2 [8]; 0.3 μM
  viral RNA yields at the apical side of HAE vs virus control: no significant reduction
SARS-CoV-2 [8]; 1 μM
  viral RNA yields at the apical side of HAE vs virus control: significant reduction was observed at D3 and D4
SARS-CoV-2 [8]; 3 μM
  viral RNA yields at the apical side of HAE vs virus control: significant decrease
SARS-CoV-2 [9]
  RNA viral yields in nasal washes vs untreated animals: no significant differences
Cytokines in lungs
  expression of IL10 in lungs vs vehicle group: reduction was not significant
  expression of TNF in lungs vs vehicle group: reduction was not significant
  expression of cytokine CCl5 in lungs vs vehicle group: significantly decrease
  expression of cytokine CxCl10 in lungs vs vehicle group: significantly decrease
COVID-19 [10]
  time to recovery: reduced time to recovery
  viral load: reduced viral load
COVID-19 [10]; vaccinated patients
  reduction in the risk of hospitalisation or death: no reduction
SARS-CoV-2 [1]; MOV 300 mg/kg/day BID from D0, lungs at D5
  cumulative pathological scores vs untreated group: no significant difference
COVID-19 [11]
  efficacy in reducing the risk of hospitalisation or death: modest efficacy
SARS-CoV-2 [2]; 0.3 μM
  viral infectious titres at the apical side of HAE vs virus control: significant decrease in infectious titres was observed only at D3
SARS-CoV-2 [2]; 1 μM
  viral infectious titres at the apical side of HAE vs virus control: Significant decrease
SARS-CoV-2 [2]; 3 μM
  viral infectious titres at the apical side of HAE vs virus control: Significant decrease
SARS-CoV-2 [2]; Severe acute respiratory syndrome coronavirus 2, in Homo sapiens
  IC50: 1000 nM
